This is an account of results in ChEMBL document CHEMBL4017500 (J Med Chem, 2017).

Calls of active or inactive are those of the source. The rule behind the calls is not given here.

Data set [1] addresses 72 kDa type IV collagenase (Homo sapiens) (UniProt P08253). Briefly: Inhibition of human MMP2 (Tyr110 to Asp452 residues) expressed in yeast at 50 to 100 uM using Mca-Pro-LeuGly-Leu-Dpa-Ala-Arg-NH2.AcOH as substrate preincubated for 30 mins followed by substrate addition measured after 20 mins by fluorescence assay relative to control. In outline: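 Human recombinant MMP-2 (1.16 U/well) or MMP-12 (0.007 U/well) in 50 mM HEPES, 10 mM CaCl2, 0.05% Brij-35, pH 7.5. Enzyme and inhibitor pre-incubated 30 min at 37 °C, then OmniMMP fluorogenic substrate (4 μM) added. Fluorescence rise followed 20 min at ex/em 320/400 nm. Activity relative to no-inhibitor wells, with 200 μM NSA as 0%. Run in triplicate.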

The test system of data set [2] is Bacteria. Kind of data set: Inhibition of bacterial MBP-fused NDM1 expressed in Escherichia coli BL21(DE3) ausing fluorocillin as substrate preincubated for 20 mins followed by substrate addition measured at 1 sec time interval for 25 mins in presence of ZnSO4 by fluorescence assay.
Data set [3] concerns the target Histone deacetylase 1 (Homo sapiens) (UniProt Q13547). Kind of data set: Inhibition of full length human C-terminal FLAG/His-tagged HDAC1 expressed in baculovirus infected sf9 cells at 50 to 100 uM using HDAC substrate 3 preincubated for 5 mins followed by substrate addition measured after 30 mins by fluorescence assay. In outline: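 Inhibitor pre-incubated 5 min, then HDAC substrate 3 (20 μM) added, 30 min at 37 °C. Developer added for 15 min at room temperature; fluorescence read at ex/em 360/460 nm. Activity relative to no-inhibitor wells, with 200 μM SAHA as 0%. Run in triplicate.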

The test system of data set [4] is Bacteria. Briefly: Binding affinity to bacterial CoCoNDM-1 expressed in Escherichia coli BL21(DE3) assessed as CoCoNDM-1-compound ternary complex formation at 1 equiv by 1H […] spectroscopic method.
In data set [5] the test system is Bacteria. Kind of data set: Binding affinity to bacterial NDM-1 expressed in Escherichia coli BL21(DE3) assessed as Zn2+ stripping at. In outline:
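NDM-1 (8 μM final) in 50 mM HEPES pH 7.5 mixed with compound at 0–128 μM for 30 min. Then dialyzed 4 h against metal-free 50 mM HEPES pH 7.5. Residual Zn(II) measured by ICP-AES at 213.856 nm.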

Data set [6] can be described thus: Fluorescence quenching activity assessed as reduction in tryptophan fluorescence up to 32 uM after 30 mins by luminescence spectrometric method. The arrangement: scale not given: the % may be the effect or the level left. In outline:
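NDM-1 (2 μM final) in 50 mM HEPES pH 7.5 with compound at 4–32 μM for 30 min. Excitation 280 nm, emission scanned 300–400 nm, intensity taken at 348 nm. Scaled with buffer as 0% and inhibitor-free enzyme as 100%. Free L-tryptophan (2 μM) run as control.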

In data set [7] the test system is Escherichia coli. Kind of data set: Inhibition of NDM1 in Escherichia coli isolate Ch8.68 assessed as potentiation of imipenem-induced antibacterial activity by measuring imipenem MIC at 100 mg/L after 18 to 20 hrs by broth microdilution assay (reference value: 16 mg/L). Background: Dilution methods test growth across graded concentrations, often in twofold steps.

The test system of data set [8] is Escherichia coli. Briefly: Inhibition of NDM1 in Escherichia coli isolate Ch8.69 assessed as potentiation of imipenem-induced antibacterial activity by measuring imipenem MIC at 100 mg/L after 18 to 20 hrs by broth microdilution assay (reference value: 4 mg/L).
The subject of data set [9] is Escherichia coli. Kind of data set: Inhibition of NDM1 in Escherichia coli isolate Ch8.72 assessed as potentiation of imipenem-induced antibacterial activity by measuring imipenem MIC at 100 mg/L after 18 to 20 hrs by broth microdilution assay (reference value: 16 mg/L).
Data set [10] concerns Escherichia coli. Kind of data set: Inhibition of NDM1 in Escherichia coli isolate Ah8.75 assessed as potentiation of imipenem-induced antibacterial activity by measuring imipenem MIC at 100 mg/L after 18 to 20 hrs by broth microdilution assay (reference value: 16 mg/L).
Data set [11] deals with Metallo-beta-lactamase type 2 (Klebsiella pneumoniae) (UniProt C7C422). Kind of data set: Inhibition of NDM1 in Klebsiella pneumoniae isolate Pd1.50 assessed as potentiation of imipenem-induced antibacterial activity by measuring imipenem MIC at 100 mg/L after 18 to 20 hrs by broth microdilution assay (reference value: 8 mg/L).
Chain of Metallo-beta-lactamase type 2 (Klebsiella pneumoniae) (C7C422 whole entry): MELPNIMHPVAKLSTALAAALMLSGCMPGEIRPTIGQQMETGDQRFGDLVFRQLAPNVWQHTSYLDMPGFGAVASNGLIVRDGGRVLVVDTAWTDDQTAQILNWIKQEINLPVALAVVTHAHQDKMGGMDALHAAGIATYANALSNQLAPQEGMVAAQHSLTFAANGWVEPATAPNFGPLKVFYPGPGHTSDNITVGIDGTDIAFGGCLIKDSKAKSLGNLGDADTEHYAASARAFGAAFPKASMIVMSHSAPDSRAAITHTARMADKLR
Data set [12] has the same target. Briefly: Inhibition of NDM1 in Klebsiella pneumoniae isolate Pd1.53 assessed as potentiation of imipenem-induced antibacterial activity by measuring imipenem MIC at 100 mg/L after 18 to 20 hrs by broth microdilution assay (reference value: 8 mg/L).
For data set [13] the target is unchanged. Kind of data set: Inhibition of NDM1 in Klebsiella pneumoniae isolate Cm1.62 assessed as potentiation of imipenem-induced antibacterial activity by measuring imipenem MIC at 100 mg/L after 18 to 20 hrs by broth microdilution assay (reference value: 16 mg/L).
In data set [14] the test system is Escherichia coli. Kind of data set: Effect on growth of Escherichia coli isolate Ch8.70 at 100 mg/L after 18 to 20 hrs by broth microdilution assay. Put shortly: (§1)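 Mueller-Hinton broth microdilution per CLSI, triplicate. blaNDM-1 clinical isolates grown from OD600 0.1 to 0.224 (~1–2 × 10^8 CFU/mL), diluted 3 μL into 4997 μL MH, and 100 μL added to 100 μL of compound (100 mg/L) alone. Incubated 37 °C for 18–20 h, then scored for growth.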

In data set [15] the test system is Escherichia coli. Kind of data set: Effect on growth of Escherichia coli isolate Ch8.72 at 100 mg/L after 18 to 20 hrs by broth microdilution assay. Put shortly: as §1
The test system of data set [16] is Escherichia coli. Briefly: Effect on growth of Escherichia coli isolate Ah8.73 at 100 mg/L after 18 to 20 hrs by broth microdilution assay. In outline:
as §1

Data set [17] relates to Escherichia coli. Kind of data set: Effect on growth of Escherichia coli isolate Ah8.74 at 100 mg/L after 18 to 20 hrs by broth microdilution assay. In outline:
as §1

Data set [18] relates to Escherichia coli. Kind of data set: Effect on growth of Escherichia coli isolate Ah8.75 at 100 mg/L after 18 to 20 hrs by broth microdilution assay. In outline: as §1
The subject of data set [19] is Klebsiella pneumoniae. Briefly: Effect on growth of Klebsiella pneumoniae isolate Pd1.49 at 100 mg/L after 18 to 20 hrs by broth microdilution assay. In outline:
as §1

For data set [20], the system named is Klebsiella pneumoniae. Briefly: Effect on growth of Klebsiella pneumoniae isolate Pd1.50 at 100 mg/L after 18 to 20 hrs by broth microdilution assay. In outline: as §1
Data set [21] relates to Klebsiella pneumoniae. Kind of data set: Effect on growth of Klebsiella pneumoniae isolate Pd1.53 at 100 mg/L after 18 to 20 hrs by broth microdilution assay. In outline:
as §1

The test system of data set [22] is Klebsiella pneumoniae. Briefly: Effect on growth of Klebsiella pneumoniae isolate Cm1.63 at 100 mg/L after 18 to 20 hrs by broth microdilution assay. In outline: as §1
Data set [23] relates to histone deacetylase 1/6 (Homo sapiens). Briefly: Selectivity ratio of compound effect for inhibition of bacterial MBP-fused NDM1 expressed in Escherichia coli BL21(DE3) to compound effect for inhibition of human histone deacetylases HDAC-1/HDAC-6.

Chain of 72 kDa type IV collagenase (Homo sapiens) (P08253 110-660 limits assumed): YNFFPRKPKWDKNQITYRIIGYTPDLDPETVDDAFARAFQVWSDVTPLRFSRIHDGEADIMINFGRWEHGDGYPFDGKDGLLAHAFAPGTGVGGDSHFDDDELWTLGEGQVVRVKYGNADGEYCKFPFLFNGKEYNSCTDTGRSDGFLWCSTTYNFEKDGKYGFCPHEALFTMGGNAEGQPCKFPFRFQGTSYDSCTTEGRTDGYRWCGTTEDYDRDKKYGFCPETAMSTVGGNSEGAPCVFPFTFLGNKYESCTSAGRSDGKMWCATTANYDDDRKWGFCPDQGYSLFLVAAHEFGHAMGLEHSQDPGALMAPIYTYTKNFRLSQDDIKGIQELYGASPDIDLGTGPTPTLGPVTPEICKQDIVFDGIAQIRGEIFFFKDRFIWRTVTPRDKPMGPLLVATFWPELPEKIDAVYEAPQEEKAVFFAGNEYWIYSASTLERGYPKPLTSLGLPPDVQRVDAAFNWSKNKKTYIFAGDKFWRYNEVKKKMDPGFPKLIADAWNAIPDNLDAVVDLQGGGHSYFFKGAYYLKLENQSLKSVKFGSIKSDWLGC
Chain of Histone deacetylase 1 (Homo sapiens) (Q13547 whole entry): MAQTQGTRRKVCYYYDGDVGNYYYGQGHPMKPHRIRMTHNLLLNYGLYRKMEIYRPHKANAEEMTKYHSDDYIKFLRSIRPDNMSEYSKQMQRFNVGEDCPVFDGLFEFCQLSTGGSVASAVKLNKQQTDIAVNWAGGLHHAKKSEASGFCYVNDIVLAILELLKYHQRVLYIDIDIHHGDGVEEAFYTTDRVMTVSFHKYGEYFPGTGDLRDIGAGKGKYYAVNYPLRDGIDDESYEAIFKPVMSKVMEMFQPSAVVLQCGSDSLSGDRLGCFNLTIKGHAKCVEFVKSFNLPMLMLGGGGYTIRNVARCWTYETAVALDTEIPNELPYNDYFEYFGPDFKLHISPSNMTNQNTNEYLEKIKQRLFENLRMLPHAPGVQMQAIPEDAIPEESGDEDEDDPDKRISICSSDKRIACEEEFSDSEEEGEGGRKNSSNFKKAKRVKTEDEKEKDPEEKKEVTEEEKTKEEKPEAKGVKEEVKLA

On to `Nc1cccc(-c2cc(C(=O)O)nc(C(=O)O)c2)c1`, for which the inhibition in data set [1] and in data set [3] was below 50% throughout. In the data set on Bacteria [2], the inhibition (as a rule, the change of the read-out against control, counted positive when it falls) is “Active”. Besides, the outcome with Bacteria [4] was Active. In addition, the result with Bacteria [5] was inactive. The Activity was 50% in data set [6]; “Non-Toxic” in the data set with Escherichia coli [14]; “Non-Toxic” with Escherichia coli [15]; “Non-Toxic” with Escherichia coli [16]; “Non-Toxic” with Escherichia coli [17]; “Non-Toxic” in the data set on Escherichia coli [18]. The Activity result in the data set with Klebsiella pneumoniae [19], in the data set with Klebsiella pneumoniae [20], in the data set on Klebsiella pneumoniae [21] and in the data set on Klebsiella pneumoniae [22] was “Non-Toxic” each time. Moreover, the MIC amounted to 1 µg/mL in the data set with Escherichia coli [7]; 0.5 µg/mL in the data set with Escherichia coli [8]; 0.5 µg/mL in the data set with Escherichia coli [9]; 0.5 µg/mL with Escherichia coli [10]; 0.5 µg/mL in data set [11]; 0.5 µg/mL in data set [12]. The MIC in [13] stood at 1 µg/mL. In data set [23], the Selectivity ratio was 500 to 1000.
